Hsp70 activator – Hsp70 transcriptional activation, primary screen. activation, % at 10 µM. HeLa Hsp70 promoter luciferase reporter, luminescence; scaled: vehicle 0, proteasome-inhibitor control 100%. actives 0.04% (n = 200,000);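 active means activation above the mean across all tested compounds plus 3 SD, cutoff set per campaign, cut at about 5.5% in these data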;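 further: 100% = MG132 at 30 µM as the positive control and 0% = DMSO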
Rad51 HR inh – blocks human Rad51 in homologous recombination; Q06609; hRad51 DNA strand exchange, fluorescence dequenching; inhibition, % at 10 µM; actives 0.085% (n = 200,000); AID 1385;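 active means inhibition above 40% at the single screening dose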;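 further: 0% = DMSO control wells and 100% = blanks with heterologous ssDNA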
Target sequence (Q06609 whole entry, looked up): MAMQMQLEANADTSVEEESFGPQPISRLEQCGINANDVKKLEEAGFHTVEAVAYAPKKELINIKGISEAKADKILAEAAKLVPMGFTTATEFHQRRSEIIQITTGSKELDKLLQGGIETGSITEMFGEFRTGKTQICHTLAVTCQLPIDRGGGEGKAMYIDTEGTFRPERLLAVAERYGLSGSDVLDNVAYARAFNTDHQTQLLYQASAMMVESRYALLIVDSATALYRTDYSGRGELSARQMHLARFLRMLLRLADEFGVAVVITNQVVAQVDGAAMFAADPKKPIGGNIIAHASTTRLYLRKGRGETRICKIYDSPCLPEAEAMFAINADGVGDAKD
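Test system: preformed human Rad51 ssDNA filaments; also added: Donor/quencher-labelled 47-bp dsDNA substrate; doses: 10 µM final, single point; times: 37 °C 15-min filament assembly, 30-min compound preincubation, 15-min exchange; detection: FRET fluorescence dequenching, excitation 485 nm, emission 520 nm; read-out basis: Fluorescence-based percent inhibition, control- and blank-normalised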
HSV replic up – increases HSV replication in cells; HSV replication augmentation in cells, fold increase; maximum fold increase; actives 0.005% (n = 220,000); in the data active means maximum fold increase above about 1.5; tested in PC3 cells
HSF1 inhib – HSF1 inhibition. NIH3T3-HGL HSE-luciferase, MG132-induced, luminescence 8 h; active compounds read low. activity change, negative = inhibition, % at 7.5 µM (by protocol). actives 0.77% (n = 300,000). AID 2098;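 active means more than half of replicate wells show activity change below -50%, luminescence cut by over half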;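 further: luciferase reports HSF-1 transcriptional activity via heat shock element; 0% = median of DMSO wells and -100% = zero luminescence signal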
MDM2 E3 inh – blocks human Mdm2 ubiquitin ligase activity; Q00987; cell-based MDM2 ubiquitination luciferase reporter, 2 h; 0 = plate control, 100 = twice control, blank-subtracted; signal enhancement, % at 5 µM; actives 0.11% (n = 210,000);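 active means signal enhancement of 30% or more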;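 further: luminescence tracks abundance of the self-degrading MDM2-luciferase fusion protein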
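Assay system: stable mammalian line carrying autodegrading MDM2–luciferase fusion reporter; Input: 2000 cells in each well; Compound dosing: single-point 5 µM; Schedule: 2 h compound exposure at 37 °C; Signal: SteadyLite luciferase luminescence after 15 min room-temperature reagent incubation; Evaluation: % luminescence enhancement versus blank-corrected plate control mean; Benchmarks: plate controls and plate blanks.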
HSF1 activator – increases HSF-1 driven luciferase reporter signal; actives 1.7% (n = 300,000); activation, % at 9 µM; NIH3T3-HGL HSF-1 luciferase reporter, MG132, 8 h; 100% = twice DMSO control signal; AID 504408;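 active means mean replicate activation of at least 50% with a set share of replicates each reaching 50%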;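 further: 0% = median of the neutral control wells and 100% = twice that signal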
* marks the source's active call; other numbers are inactive results. Sampled rows, rich in hits. Any-hit rate of the full collection: about 2.6%.

Screening O=C(NC1CC1)C1CCN(C2CCN(C(=O)/C=C/c3ccc(F)cc3)CC2)CC1 returned Hsp70 activator 0, HSV replic up inactive, HSF1 inhib 7, MDM2 E3 inh -3 and HSF1 activator 33.
Screening COc1ccc(CN(CCCN2CCOCC2)C(=O)Nc2cccc(Cl)c2)cc1OC returned Hsp70 activator 0, Rad51 HR inh -7, HSV replic up inactive, HSF1 inhib -52*, MDM2 E3 inh -16 and HSF1 activator -61.
For C/C(=N\NS(=O)(=O)c1ccccc1)c1ccc2c(c1)OCCO2 the results were Hsp70 activator 0, HSV replic up inactive, HSF1 inhib -56*, MDM2 E3 inh -4 and HSF1 activator -67.
Screening Cc1ccccc1-n1nc(CSc2nc3ccccc3[nH]2)c(-c2ccccc2)c1N returned Hsp70 activator 0, Rad51 HR inh -4, HSV replic up inactive, HSF1 inhib 23, MDM2 E3 inh -1 and HSF1 activator 60*.
For CCc1cc(SC#N)cc(C)c1NC(=O)CCl the results were Hsp70 activator 0, Rad51 HR inh -4, HSV replic up inactive, HSF1 inhib 71, MDM2 E3 inh -4 and HSF1 activator 113*.
c1ccc(-n2cc(CN3CCC(N4CCOCC4)CC3)c(-c3ccc4c(c3)OCO4)n2)cc1 was read as Hsp70 activator 0, HSV replic up inactive, HSF1 inhib -4, MDM2 E3 inh -12 and HSF1 activator -3.
CCCc1ccc(C2=Nn3c(nnc3C(C)C)SC2)cc1 was read as HSF1 inhib -1 and HSF1 activator -14.
`O=C1c2cccc3cccc(c23)C(=O)N1OS(=O)(=O)c1ccc(Br)cc1` gave Hsp70 activator 0, Rad51 HR inh -2, HSV replic up inactive, HSF1 inhib 10, MDM2 E3 inh -9 and HSF1 activator 22.
`CCc1ccc(Nc2n[n+](-c3ccccc3)c(/C=C/c3ccccc3)s2)cc1` gave HSF1 inhib 17 and HSF1 activator inconclusive.
`CC(C)Cn1c(N2CCN(CC(=O)Nc3ccc(Cl)cc3)CC2)nc2ccccc21` gave Hsp70 activator 0, Rad51 HR inh 32, HSV replic up inactive, HSF1 inhib 0, MDM2 E3 inh -8 and HSF1 activator -1.
Screening CC[C@@H]1[C@H]2CCCC(=O)N3CC[C@@H](C[C@@H]1OC(=O)Nc1ccccc1)[C@@H]23 returned HSF1 inhib -5 and HSF1 activator 12.
Screening CC(C)C[C@H](NC(=O)C1CC(=O)N(c2ccc(F)cc2)C1)C(=O)N1CCCCC1 (stereo partly drawn) returned HSF1 inhib -2 and HSF1 activator -8.
`Cc1cc(Br)c2[nH]cc(CCNC(=O)c3ccco3)c2c1` gave HSF1 inhib -69* and HSF1 activator -77.
Screening N#Cc1ccccc1CSc1nnc(-c2ccncc2)o1 returned HSF1 inhib 25 and HSF1 activator 60*.
Screening O=C(Nc1ccc2ccccc2n1)c1ccccc1 returned HSF1 inhib 26 and HSF1 activator 37.
`CC(C)N(Cc1ccccc1)C(=O)COC(=O)/C=C/c1cnc2ccccc2n1` gave Hsp70 activator 0, Rad51 HR inh -3, HSV replic up inactive, HSF1 inhib 23, MDM2 E3 inh 8 and HSF1 activator 63*.
`Cc1cc(C)c(C(=O)COC(=O)c2cc([N+](=O)[O-])ccc2NCCO)cc1C` gave Hsp70 activator 0, Rad51 HR inh 2, HSV replic up inactive, HSF1 inhib 3, MDM2 E3 inh -15 and HSF1 activator 23.
CCOC(=O)Nc1ccc2c(c1)N(C(=O)CCN1CCOCC1)c1ccccc1S2=O (stereo not drawn) was read as Hsp70 activator 0, Rad51 HR inh 0, HSV replic up inactive, HSF1 inhib 51, MDM2 E3 inh 1 and HSF1 activator 80*.
